Molecules are shown by their SMILES.

Test [1] deals with HCC827. Kind of test: Antiproliferative activity against human HCC827 cells assessed as reduction in cell viability incubated for 72 hrs by cell-titer glo assay. The following applies: HCC827, 72 h.
Test [2] addresses RAC-alpha serine/threonine-protein kinase (Homo sapiens) (UniProt P31749). Description: Binding affinity to wild-type human partial length AKT1 expressed in bacterial expression system assessed as residual binding level at 1 uM by Kinomescan method relative to control.
The target in test [3] is 5'-AMP-activated protein kinase catalytic subunit alpha-1 (Homo sapiens) (UniProt Q13131). Kind of test: Binding affinity to wild-type human partial length AMPK alpha1 (M1 to E306 residues) expressed in bacterial expression system assessed as residual binding level at 1 uM by Kinomescan method relative to control.
Test [4] addresses BMP-2-inducible protein kinase (Homo sapiens) (UniProt Q9NSY1). Kind of test: Binding affinity to wild-type human partial length BIKE (S34 to N329 residues) expressed in bacterial expression system assessed as residual binding level at 1 uM by Kinomescan method relative to control. The procedure, abridged:
(§1)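 KinomeScan, an active site-directed competition binding panel of 468 kinases. The test compound was at 1 μM. The readout is remaining kinase binding as a percentage of the DMSO control. Scores above 35% were treated as weak binding and not listed.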

The target of test [5] is Calcium/calmodulin-dependent protein kinase type IV (Homo sapiens) (UniProt Q16566). Description: Binding affinity to wild-type human partial length CAMK4 (A22 to A322 residues) expressed in bacterial expression system assessed as residual binding level at 1 uM by Kinomescan method relative to control.
Test [6] deals with Calcium/calmodulin-dependent protein kinase kinase 2 (Homo sapiens) (UniProt Q96RR4). Kind of test: Binding affinity to wild-type human partial length CAMKK2 (D65 to V471 residues) expressed in bacterial expression system assessed as residual binding level at 1 uM by Kinomescan method relative to control.
Test [7] has as its target Cyclin-dependent kinase 11B (Homo sapiens) (UniProt P21127). Description: Binding affinity to wild-type human partial length CDC2L1 (P353 to G692 residues) expressed in bacterial expression system assessed as residual binding level at 1 uM by Kinomescan method relative to control.
In test [8] the target is Casein kinase I isoform alpha (Homo sapiens) (UniProt P48729). Description: Binding affinity to wild-type human partial length CSNK1A1 (M1 to L450 residues) expressed in mammalian expression system assessed as residual binding level at 1 uM by Kinomescan method relative to control. The procedure, abridged: (§2)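 Active-site-directed competition binding panel of 468 kinases (KinomeScan), compound at 1 μM. The read-out is kinase remaining bound, given as a percentage of the DMSO control. […]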

Test [9] has as its target Epidermal growth factor receptor (Homo sapiens) (UniProt P00533). Kind of test: Binding affinity to wild-type human partial length EGFR (R669 to V1011 residues) expressed in bacterial expression system assessed as residual binding level at 1 uM by Kinomescan method relative to control.
Test [10] has as its system Epidermal growth factor receptor (Homo sapiens), P00533 [T790M]. Description: Binding affinity to human partial length EGFR T790M mutant (R669 to G1022 residues) expressed in mammalian expression system assessed as residual binding level at 1 uM by Kinomescan method relative to control. A digest of the protocol:
(§3)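 KinomeScan active site-directed competition binding panel (468 kinases), compound tested at 1 μM. Result expressed as remaining kinase signal versus DMSO control (percent of control).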

The target in test [11] is Tyrosine-protein kinase ITK/TSK (Homo sapiens) (UniProt Q08881). Description: Binding affinity to wild-type human partial length ITK (R335 to L620 residues) expressed in bacterial expression system assessed as residual binding level at 1 uM by Kinomescan method relative to control.
The target of test [12] is Mitogen-activated protein kinase 8 (Homo sapiens) (UniProt P45983). Description: Binding affinity to wild-type human full length JNK1 (M1 to Q384 residues) expressed in mammalian expression system assessed as residual binding level at 1 uM by Kinomescan method relative to control. A digest of the protocol: as §1
Test [13] concerns Mast/stem cell growth factor receptor Kit (Homo sapiens), P10721 [V559D,T670I]. Kind of test: Binding affinity to human partial length KIT V559D/T670I double mutant (Y545 to D952 residues) expressed in bacterial expression system assessed as residual binding level at 1 uM by Kinomescan method relative to control. The procedure, abridged:
as §3

Test [14] concerns the target Tyrosine-protein kinase Lyn (Homo sapiens) (UniProt P07948). Description: Binding affinity to wild-type human partial length LYN (C219 to Q511 residues) expressed in bacterial expression system assessed as residual binding level at 1 uM by Kinomescan method relative to control. A digest of the protocol: as §2
Test [15] concerns the target Mitogen-activated protein kinase kinase kinase 3 (Homo sapiens) (UniProt Q99759). Description: Binding affinity to wild-type human partial length MAP3K3 (E320 to Y626 residues) expressed in mammalian expression system assessed as residual binding level at 1 uM by Kinomescan method relative to control.
In test [16] the target is Maternal embryonic leucine zipper kinase (Homo sapiens) (UniProt Q14680). Description: Binding affinity to wild-type human full length MELK (M1 to V651 residues) expressed in bacterial expression system assessed as residual binding level at 1 uM by Kinomescan method relative to control. The procedure, abridged:
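Active-site-directed competition binding panel (KinomeScan) covering 468 kinases. Test agent was screened at 1 μM. The read-out is the remaining kinase signal expressed relative to a DMSO control. Scores above 35%, taken as weak binding, were not reported.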

In test [17] the target is Mitogen-activated protein kinase 12 (Homo sapiens) (UniProt P53778). Kind of test: Binding affinity to wild-type human full length p38-gamma (M1 to L367 residues) expressed in mammalian expression system assessed as residual binding level at 1 uM by Kinomescan method relative to control. The procedure, abridged: as §1
Test [18] concerns the target Serine/threonine-protein kinase PAK 2 (Homo sapiens) (UniProt Q13177). Kind of test: Binding affinity to wild-type human partial length PAK2 (P151 to R525 residues) expressed in bacterial expression system assessed as residual binding level at 1 uM by Kinomescan method relative to control. A digest of the protocol: as §2
Test [19] has as its target Platelet-derived growth factor receptor alpha (Homo sapiens) (UniProt P16234). Kind of test: Binding affinity to wild-type human partial length PDGFRA (V575 to D1002 residues) expressed in mammalian expression system assessed as residual binding level at 1 uM by Kinomescan method relative to control. The procedure, abridged: as §2
The target in test [20] is cGMP-dependent protein kinase 1 (Homo sapiens) (UniProt Q13976). Kind of test: Binding affinity to wild-type human partial length PRKG1 (L339 to F686 residues) expressed in bacterial expression system assessed as residual binding level at 1 uM by Kinomescan method relative to control.
Test [21] addresses TRAF2 and NCK-interacting protein kinase (Homo sapiens) (UniProt Q9UKE5). Description: Binding affinity to wild-type human partial length TNIK (D4 to K311 residues) expressed in bacterial expression system assessed as residual binding level at 1 uM by Kinomescan method relative to control.
The target in test [22] is Wee1-like protein kinase 2 (Homo sapiens) (UniProt P0C1S8). Description: Binding affinity to wild-type human partial length WEE2 (M204 to K492 residues) expressed in bacterial expression system assessed as residual binding level at 1 uM by Kinomescan method relative to control.

Chain of Tyrosine-protein kinase ITK/TSK (Homo sapiens) (Q08881 whole entry, the tested form may be a part): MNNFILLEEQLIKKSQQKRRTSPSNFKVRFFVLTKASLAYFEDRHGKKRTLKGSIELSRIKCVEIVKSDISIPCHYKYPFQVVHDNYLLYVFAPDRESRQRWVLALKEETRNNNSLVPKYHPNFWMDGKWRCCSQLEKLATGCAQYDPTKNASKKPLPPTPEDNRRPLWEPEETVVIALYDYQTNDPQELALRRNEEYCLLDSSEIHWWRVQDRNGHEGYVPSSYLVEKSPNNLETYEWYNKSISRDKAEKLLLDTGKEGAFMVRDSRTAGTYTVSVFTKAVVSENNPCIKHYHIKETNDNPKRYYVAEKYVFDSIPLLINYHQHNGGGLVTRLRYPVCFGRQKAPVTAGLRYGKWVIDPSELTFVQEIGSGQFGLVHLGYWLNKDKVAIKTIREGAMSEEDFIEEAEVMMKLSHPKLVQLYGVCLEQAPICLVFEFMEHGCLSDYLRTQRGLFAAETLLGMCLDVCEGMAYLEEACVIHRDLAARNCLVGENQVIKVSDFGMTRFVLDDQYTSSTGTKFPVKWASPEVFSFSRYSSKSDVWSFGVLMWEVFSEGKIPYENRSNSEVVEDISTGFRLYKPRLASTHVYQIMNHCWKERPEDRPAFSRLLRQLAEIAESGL
Chain of 5'-AMP-activated protein kinase catalytic subunit alpha-1 (Homo sapiens) (Q13131 whole entry, looked up, the tested form may be a part): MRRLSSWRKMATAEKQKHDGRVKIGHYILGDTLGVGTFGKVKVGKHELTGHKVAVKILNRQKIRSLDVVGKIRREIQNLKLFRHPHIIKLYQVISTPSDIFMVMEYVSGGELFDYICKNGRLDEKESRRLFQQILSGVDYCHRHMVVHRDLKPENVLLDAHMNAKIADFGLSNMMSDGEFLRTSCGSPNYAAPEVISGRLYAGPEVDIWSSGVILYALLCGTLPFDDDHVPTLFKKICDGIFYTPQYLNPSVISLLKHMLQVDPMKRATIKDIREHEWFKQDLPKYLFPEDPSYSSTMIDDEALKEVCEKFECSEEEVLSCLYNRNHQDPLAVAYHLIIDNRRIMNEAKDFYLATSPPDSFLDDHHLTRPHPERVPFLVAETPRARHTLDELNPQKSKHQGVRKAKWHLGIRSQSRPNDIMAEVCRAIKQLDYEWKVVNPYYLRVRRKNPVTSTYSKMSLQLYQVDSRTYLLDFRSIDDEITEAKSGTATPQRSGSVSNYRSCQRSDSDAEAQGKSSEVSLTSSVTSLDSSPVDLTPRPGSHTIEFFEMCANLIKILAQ
Chain of cGMP-dependent protein kinase 1 (Homo sapiens) (Q13976 whole entry, the tested form may be a part): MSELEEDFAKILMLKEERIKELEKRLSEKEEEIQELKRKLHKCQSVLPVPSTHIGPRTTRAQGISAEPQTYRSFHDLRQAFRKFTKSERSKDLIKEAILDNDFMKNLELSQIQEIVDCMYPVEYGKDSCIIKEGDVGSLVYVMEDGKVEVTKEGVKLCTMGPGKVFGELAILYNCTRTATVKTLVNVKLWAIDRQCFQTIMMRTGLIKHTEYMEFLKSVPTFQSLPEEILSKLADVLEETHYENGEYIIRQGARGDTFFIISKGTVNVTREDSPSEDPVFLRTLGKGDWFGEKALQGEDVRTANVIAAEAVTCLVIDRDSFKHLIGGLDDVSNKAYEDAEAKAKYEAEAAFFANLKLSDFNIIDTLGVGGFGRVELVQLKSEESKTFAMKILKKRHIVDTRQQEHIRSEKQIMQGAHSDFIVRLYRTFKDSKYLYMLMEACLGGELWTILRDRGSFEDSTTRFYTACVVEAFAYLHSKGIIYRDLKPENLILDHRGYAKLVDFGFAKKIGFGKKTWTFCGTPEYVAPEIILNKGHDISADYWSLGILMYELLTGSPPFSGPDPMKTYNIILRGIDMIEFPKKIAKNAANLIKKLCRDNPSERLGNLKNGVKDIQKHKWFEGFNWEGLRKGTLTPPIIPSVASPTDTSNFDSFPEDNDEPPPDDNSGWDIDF
Chain of Maternal embryonic leucine zipper kinase (Homo sapiens) (Q14680 whole entry, looked up, the tested form may be a part): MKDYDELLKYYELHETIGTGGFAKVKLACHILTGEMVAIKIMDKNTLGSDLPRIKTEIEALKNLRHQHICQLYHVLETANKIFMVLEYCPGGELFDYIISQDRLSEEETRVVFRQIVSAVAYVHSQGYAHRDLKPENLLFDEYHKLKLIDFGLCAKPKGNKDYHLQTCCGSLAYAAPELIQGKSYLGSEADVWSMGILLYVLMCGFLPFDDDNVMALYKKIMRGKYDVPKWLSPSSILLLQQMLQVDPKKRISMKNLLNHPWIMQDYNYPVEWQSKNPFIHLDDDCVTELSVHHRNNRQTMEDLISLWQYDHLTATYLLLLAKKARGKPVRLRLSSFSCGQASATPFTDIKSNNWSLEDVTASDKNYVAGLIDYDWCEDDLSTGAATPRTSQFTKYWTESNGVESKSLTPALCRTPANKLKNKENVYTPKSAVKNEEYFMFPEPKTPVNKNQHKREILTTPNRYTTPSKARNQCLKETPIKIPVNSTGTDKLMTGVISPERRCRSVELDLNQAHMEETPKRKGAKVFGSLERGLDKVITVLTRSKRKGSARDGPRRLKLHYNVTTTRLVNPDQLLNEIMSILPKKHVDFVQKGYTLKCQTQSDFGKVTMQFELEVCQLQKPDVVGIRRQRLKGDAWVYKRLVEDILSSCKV
Chain of Platelet-derived growth factor receptor alpha (Homo sapiens) (P16234 whole entry, the tested form may be a part): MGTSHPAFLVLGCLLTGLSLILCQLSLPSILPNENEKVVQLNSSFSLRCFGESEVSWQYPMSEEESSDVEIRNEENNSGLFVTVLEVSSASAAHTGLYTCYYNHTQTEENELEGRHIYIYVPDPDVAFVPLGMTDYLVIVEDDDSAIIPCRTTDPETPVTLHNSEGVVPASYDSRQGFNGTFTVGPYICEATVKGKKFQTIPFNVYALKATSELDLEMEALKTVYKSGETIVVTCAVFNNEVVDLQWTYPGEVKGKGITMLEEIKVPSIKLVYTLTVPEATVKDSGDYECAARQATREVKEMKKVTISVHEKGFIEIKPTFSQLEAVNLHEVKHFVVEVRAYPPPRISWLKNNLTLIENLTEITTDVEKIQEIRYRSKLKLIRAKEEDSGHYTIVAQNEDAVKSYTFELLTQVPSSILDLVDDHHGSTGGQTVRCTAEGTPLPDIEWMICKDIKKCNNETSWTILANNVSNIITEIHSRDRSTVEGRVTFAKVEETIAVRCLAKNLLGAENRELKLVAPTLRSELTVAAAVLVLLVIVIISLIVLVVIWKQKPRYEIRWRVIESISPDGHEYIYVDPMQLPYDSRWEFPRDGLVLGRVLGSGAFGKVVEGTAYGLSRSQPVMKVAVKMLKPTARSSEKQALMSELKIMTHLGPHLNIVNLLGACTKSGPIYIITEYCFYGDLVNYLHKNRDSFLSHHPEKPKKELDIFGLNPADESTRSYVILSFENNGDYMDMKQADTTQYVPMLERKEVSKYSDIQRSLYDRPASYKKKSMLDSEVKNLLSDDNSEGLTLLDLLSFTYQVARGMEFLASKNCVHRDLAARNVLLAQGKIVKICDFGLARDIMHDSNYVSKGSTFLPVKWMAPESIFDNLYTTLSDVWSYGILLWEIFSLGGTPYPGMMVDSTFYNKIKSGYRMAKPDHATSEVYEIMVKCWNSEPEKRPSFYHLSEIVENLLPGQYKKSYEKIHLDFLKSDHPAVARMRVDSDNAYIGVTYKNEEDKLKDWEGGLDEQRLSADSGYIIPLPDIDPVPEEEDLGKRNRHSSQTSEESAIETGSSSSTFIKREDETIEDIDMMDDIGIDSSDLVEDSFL
Chain of Calcium/calmodulin-dependent protein kinase kinase 2 (Homo sapiens) (Q96RR4 2-588 limits assumed): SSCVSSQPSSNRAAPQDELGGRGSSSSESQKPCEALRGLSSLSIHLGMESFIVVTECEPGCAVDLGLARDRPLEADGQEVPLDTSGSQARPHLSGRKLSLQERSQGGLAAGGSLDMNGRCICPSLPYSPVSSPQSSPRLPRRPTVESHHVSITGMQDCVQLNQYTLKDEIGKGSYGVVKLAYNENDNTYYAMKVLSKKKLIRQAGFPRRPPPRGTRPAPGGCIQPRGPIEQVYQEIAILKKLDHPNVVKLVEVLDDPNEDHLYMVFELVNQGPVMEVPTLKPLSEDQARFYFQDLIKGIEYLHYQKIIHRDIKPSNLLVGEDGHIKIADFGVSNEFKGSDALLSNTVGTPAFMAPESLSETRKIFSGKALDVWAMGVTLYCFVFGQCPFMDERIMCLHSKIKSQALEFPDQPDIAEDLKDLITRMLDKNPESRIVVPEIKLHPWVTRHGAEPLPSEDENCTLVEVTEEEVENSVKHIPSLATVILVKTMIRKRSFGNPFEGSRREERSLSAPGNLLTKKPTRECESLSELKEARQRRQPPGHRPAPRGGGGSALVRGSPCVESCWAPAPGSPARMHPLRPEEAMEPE
Chain of Mitogen-activated protein kinase 12 (Homo sapiens) (P53778 whole entry, the tested form may be a part): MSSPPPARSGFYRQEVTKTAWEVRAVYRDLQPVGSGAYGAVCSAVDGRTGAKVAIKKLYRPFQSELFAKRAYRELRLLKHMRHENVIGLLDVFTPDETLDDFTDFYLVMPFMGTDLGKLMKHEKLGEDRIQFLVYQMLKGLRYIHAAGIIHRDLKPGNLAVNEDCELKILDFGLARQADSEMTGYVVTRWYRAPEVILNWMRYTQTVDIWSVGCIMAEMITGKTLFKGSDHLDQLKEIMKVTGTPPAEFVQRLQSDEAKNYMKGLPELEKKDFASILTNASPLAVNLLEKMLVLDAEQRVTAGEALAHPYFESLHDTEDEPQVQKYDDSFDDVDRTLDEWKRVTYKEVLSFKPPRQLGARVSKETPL
Chain of Casein kinase I isoform alpha (Homo sapiens) (P48729 2-337 limits assumed): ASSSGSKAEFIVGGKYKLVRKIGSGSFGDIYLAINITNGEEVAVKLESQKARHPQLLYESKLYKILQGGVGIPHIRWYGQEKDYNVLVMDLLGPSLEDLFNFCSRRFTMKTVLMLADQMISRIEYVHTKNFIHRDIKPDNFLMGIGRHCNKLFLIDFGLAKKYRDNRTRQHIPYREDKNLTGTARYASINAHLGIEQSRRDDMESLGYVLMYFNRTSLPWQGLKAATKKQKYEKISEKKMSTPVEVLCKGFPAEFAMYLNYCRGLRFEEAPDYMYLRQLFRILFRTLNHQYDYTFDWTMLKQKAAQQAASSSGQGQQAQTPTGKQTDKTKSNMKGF

One may read the IC50 as the midpoint of a concentration-inhibition curve. As to `C=CC(=O)Nc1ccccc1Nc1nc(Nc2ccc(N3CCN(C)CC3)cc2)ncc1C(=O)Nc1c(C)cccc1Cl`, the IC50 in test [1] was 500 nM. Further, the Activity in [2] worked out at 89%; in [3], 100%; in [4] it was 94%; in test [5], 100%; in [6], 100%; in [7] it was 100%. Also, the Activity in [8] worked out at 86%; in [9], 80%; in test [10], 100%; in [11], 100%; in test [12], 88%; in test [13], 100%. In addition, the Activity was found to be 2.8% in test [14]; 100% in [15]; 100% in test [16]; 97% in test [17]; 97% in test [18]; 90% in [19]. Also, the Activity in test [20], in test [21] and in test [22] was 100% in each case.

(Values after ChEMBL document CHEMBL4354843, “Structure-Based Design of a Potent and Selective Covalent Inhibitor for SRC Kinase That Targets a P-Loop Cysteine” (J Med Chem, 2020).)
